Laboratory results reported in ChEMBL document CHEMBL1147939, “Synthesis and biological evaluation of new 3-substituted indole derivatives as potential anti-inflammatory and analgesic agents” (2007).

What was measured:
Type in all cases: functional
Mus musculus [1] = assay: Effect on thermal pain in Swiss mouse at 70 mg/kg, po after 1 hr by hot plate test relative to indomethacin; parameters: unit not given here
Procedure, shortened: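 Hot-plate at 52 °C (60 s cut-off), Swiss mice, six per group. Latency to licking or jumping measured before and 1 h after 70 mg/kg orally. Potency is the ratio of % change from basal to that of the indomethacin group (35 mg/kg).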

Mus musculus [2] = assay: Antiinflammatory activity in Swiss mouse assessed as inhibition of carrageenan-induced hind paw oedema at 70 mg/kg, po after 4 hrs relative to indomethacin
Procedure, shortened: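 Carrageenan paw oedema in Swiss mice, six per group, 70 mg/kg orally in distilled water; 50 µL 1% carrageenan subplantar, paw measured at 0 and 4 h. Potency expressed as ratio of the compound's percentage change to that of the indomethacin group (35 mg/kg in 5% sodium bicarbonate).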

Mus musculus [3] = assay: Antinociceptive activity in Swiss mouse assessed as inhibition of acetic-acid induced writhing at 70 mg/kg, po after 30 mins by Koster test relative to indomethacin
Procedure, shortened: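 Acetic acid writhing in Swiss mice, six per group: 70 mg/kg orally in distilled water, 0.6% acetic acid ip 60 min later, writhes counted over 30 min. Potency is the ratio of % change to that of the indomethacin group (35 mg/kg).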

Mus musculus [4] = assay: Antiinflammatory activity in Swiss mouse assessed as inhibition of carrageenan-induced hind paw oedema at 70 mg/kg, po after 4 hrs
Procedure, shortened: (§1)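 Swiss mice (20–30 g), six per group; oral dosing, test agents in distilled water, reference in 5% sodium bicarbonate, saline controls. Oedema induced by subplantar injection of 50 µL 1% carrageenan in saline into right hind paw. Paw size measured before and 4 h after carrageenan. % oedema inhibition calculated versus saline control group's % oedema formation. Mean ± SE; one-way ANOVA, Duncan's test.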

Mus musculus [5] = assay: Antinociceptive activity in Swiss mouse assessed as inhibition of acetic-acid induced writhing at 70 mg/kg, po after 30 mins by Koster test
Procedure, shortened: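 Koster writhing test in Swiss mice (20–30 g), six per group. Oral dosing, test agents in distilled water, reference in 5% sodium bicarbonate. After 60 min, 0.6% acetic acid given ip (0.2 mL/mouse). Writhes counted over 30 min. % change versus saline control group. Mean ± SE; one-way ANOVA, Duncan's test.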

Mus musculus [6] = assay: Effect on thermal pain in Swiss mouse at 70 mg/kg, po after 1 hr by hot plate test
Procedure, shortened: (§2)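 Hot-plate at 52 °C, 60 s cut-off, Swiss mice, six per group. Latency to paw licking or jumping recorded before and 1 h after oral dosing (test agents in distilled water, reference in 5% sodium bicarbonate). % change from basal latency. Mean ± SE; one-way ANOVA, Duncan's test.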

Mus musculus [7] = assay: Antinociceptive activity in Swiss mouse assessed as inhibition of acetic-acid induced writhing at 35 mg/kg, […] by Koster test; parameters: scale not given: the % may be the effect or the level left; conditions: route oral
Mus musculus [8] = assay: Effect on thermal pain in Swiss mouse at 35 mg/kg, po after 1 hr by hot plate test; procedure, shortened: as §2
Mus musculus [9] = assay: Antiinflammatory activity in Swiss mouse assessed as inhibition of carrageenan-induced hind paw oedema at 35 mg/kg, po after 4 hrs; procedure, shortened: as §1

Compound | Activity (Mus musculus [1]) | Activity (Mus musculus [2]) | Activity (Mus musculus [3]) | inhibition in vivo at 70 mg/kg (Mus musculus [4]) | percent change in writhing count versus control (Mus musculus [5]) | Activity (Mus musculus [6]) | Activity (Mus musculus [7]) | Activity (Mus musculus [8]) | inhibition in vivo at 35 mg/kg (Mus musculus [9])
CC(=O)C1=NN(c2ccccc2)/C(=C(\C#N)C(=O)c2c[nH]c3ccccc23)S1 | 0.1 | 0.6 ratio (fold of indomethacin) | 0.88 ratio to indomethacin | -21.9% | -71.6% | 2.4% | – | – | –
N#C/C(=N\Nc1cc(-c2ccccc2)n[nH]1)C(=O)c1c[nH]c2ccccc12 | 1.3 | 0.4 ratio (fold of indomethacin) | 0.77 ratio to indomethacin | -13.1% | -62.5% | 28.3% | – | – | –
N#C/C(=N\Nc1nc2ccccc2[nH]1)C(=O)c1c[nH]c2ccccc12 | 0.4 | 0.9 ratio (fold of indomethacin) | 0.78 ratio to indomethacin | -25.5% | -63.2% | 8.6% | – | – | –
N#C/C(C(=O)c1c[nH]c2ccccc12)=C(\S)Nc1ccccc1 | 1.1 | 0.9 ratio (fold of indomethacin) | 0.79 ratio to indomethacin | -28% | -64.1% | 24.2% | – | – | –
N#C/C(C(=O)c1c[nH]c2ccccc12)=C1/SCC(=O)N1c1ccccc1 | 3.4 | 0.3 ratio (fold of indomethacin) | 0.75 ratio to indomethacin | -7.7% | -60.9% | 76.5% | – | – | –
CCOC(=O)C1=NN(c2ccccc2)/C(=C(\C#N)C(=O)c2c[nH]c3ccccc23)S1 | 0.4 | 0.2 ratio (fold of indomethacin) | 0.76 ratio to indomethacin | -5.5% | -61.7% | 9.6% | – | – | –
CCOC(=O)C1=NN(c2ccc(C)cc2)/C(=C(\C#N)C(=O)c2c[nH]c3ccccc23)S1 | 0.5 | 0.4 ratio (fold of indomethacin) | 0.96 ratio to indomethacin | -11.5% | -77.5% | 11.4% | – | – | –
CCOC(=O)C1=NN(c2ccc(Cl)cc2)/C(=C(\C#N)C(=O)c2c[nH]c3ccccc23)S1 | 0.4 | 0.6 ratio (fold of indomethacin) | 0.9 ratio to indomethacin | -19.1% | -76% | 9.9% | – | – | –
CC(=O)c1sc(Nc2ccccc2)c(C#N)c1-c1c[nH]c2ccccc12 | 0.5 | 1.5 ratio (fold of indomethacin) | 0.85 ratio to indomethacin | -44.4% | -68.6% | 11.2% | – | – | –
CC(=O)C1=NN(c2ccc(C)cc2)/C(=C(\C#N)C(=O)c2c[nH]c3ccccc23)S1 | 0.9 | 1.1 ratio (fold of indomethacin) | 0.7 ratio to indomethacin | -32.7% | -57.8% | 21% | – | – | –
CC(=O)C1=NN(c2ccc(Cl)cc2)/C(=C(\C#N)C(=O)c2c[nH]c3ccccc23)S1 | 3.1 | 0.5 ratio (fold of indomethacin) | 0.57 ratio to indomethacin | -15% | -45.7% | 69.6% | – | – | –
N#C/C(C(=O)c1c[nH]c2ccccc12)=C1/SC(c2ccccc2)=NN1c1ccccc1 | 1.2 | 0.9 ratio (fold of indomethacin) | 0.4 ratio to indomethacin | -31% | -35.3% | 27.3% | – | – | –
COc1ccc2c(c1)c(CC(=O)O)c(C)n2C(=O)c1ccc(Cl)cc1 [INDOMETHACIN] | – | – | – | – | – | – | -80.7% | 22.6% | -29.9%
